GSTO1 inh – counter-screen for RBBP9 inhibitors: inhibitors of human GSTO1; inhibition, % at 5.96 µM; AID 1974; 1.1% of 300,000 active; recombinant GSTO1, activity-based probe fluorescence polarization; P78417;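 active = inhibition above the campaign mean inhibition plus 3 SD, cut at about 35% in these data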
PAD4 inh – inhibitors of human PAD4; Q9UM07; recombinant PAD4, RCA probe fluorescence polarization; inhibition, % at 6.36 µM; 0.41% of 330,000 active;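 active = percent inhibition above a cutoff equal to the mean of all tested compounds plus 3 SD, cut at about 15% in these data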
UBC13 polyUb – human UBC13 polyubiquitination inhibition. P61088. UBC13 polyubiquitin chain formation, TR-FRET. inhibition, % at 20 µM. 0.47% of 330,000 active. AID 485273; in the data active = inhibition above about 45%, passing the limit was not always enough
Target sequence (P61088 whole entry, looked up): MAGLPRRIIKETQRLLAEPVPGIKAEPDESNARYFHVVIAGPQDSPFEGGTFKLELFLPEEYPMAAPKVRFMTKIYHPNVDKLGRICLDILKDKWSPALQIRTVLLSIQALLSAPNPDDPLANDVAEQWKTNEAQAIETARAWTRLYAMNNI
SUMO HTRF inh – blocks human SUMOylation mediated by UBC9; AID 2006; HTRF SUMOylation assay, SAE1/SAE2 + UBC9, in vitro; inhibition, % at 35 µM; P63279; 0.36% of 290,000 active; in the data active = inhibition above about 50%, passing the limit was not always enough
Target sequence (P63279 whole entry, looked up): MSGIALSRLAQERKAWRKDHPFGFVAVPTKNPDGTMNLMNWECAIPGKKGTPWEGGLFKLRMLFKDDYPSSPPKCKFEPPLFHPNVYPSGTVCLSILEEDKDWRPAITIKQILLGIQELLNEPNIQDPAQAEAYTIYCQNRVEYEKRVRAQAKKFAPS
Rin1-Abl PPI inh – inhibitors of human Rin1-Abl protein interaction; inhibition, % at 7.35 µM; TR-FRET Rin1/Abl binding, biochemical; AID 588664; P00519+Q13671; 0.4% of 360,000 active; in the data active = inhibition above about 5%, passing the limit was not always enough
Apaf-1 inh – blocks human Apaf-1 apoptosome activity. inhibition, % at 20 µM. AID 489030. 0.71% of 330,000 active. O14727. reconstituted apoptosome caspase-3 activity, DEVD-Rh110 fluorescence; active = inhibition of at least 40% at 20 µM
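detection = Rh110 fluorescence intensity | test system = biochemical Apaf-1 apoptosome reconstitution | also added = cytochrome c and DEVD-Rh110 substrate | schedule = 30 min plus 50 min, RT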
Casp3 counter – inhibits human caspase-3 in UBC13 counter-screen. shares compounds with UBC13 polyUb. Recombinant caspase-3, Caspase-Glo 3/7 luminescence, 60 min. inhibition, % at 20 µM. 4% of 1,400 active. AID 488856;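 active = mean inhibition across replicates above about 26%, limit read from the data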
Target sequence (P42574 whole entry, looked up): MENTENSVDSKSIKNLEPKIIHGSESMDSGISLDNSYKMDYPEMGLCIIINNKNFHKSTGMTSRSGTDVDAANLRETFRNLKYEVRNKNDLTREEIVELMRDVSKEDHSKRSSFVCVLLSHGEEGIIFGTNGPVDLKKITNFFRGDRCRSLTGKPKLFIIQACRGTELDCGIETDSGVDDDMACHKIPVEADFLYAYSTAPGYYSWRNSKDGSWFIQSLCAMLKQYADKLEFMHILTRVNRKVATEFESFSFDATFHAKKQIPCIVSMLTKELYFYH
UBC13 confirm – confirmation of human UBC13 polyubiquitin inhibitors; shares compounds with UBC13 polyUb; UBC13 polyubiquitination, TR-FRET, biochemical; inhibition, % at 10 µM; 68% of 1,400 active; in the data active = inhibition above about 45%
Of the large screens only hits and unclear results are named; the others gave an inactive call (follow-up assays come after a bar, where shown). Only some compounds are listed: those with a hit (about 2.2% of all), similar ones and a draw of the others.

O=C(COC(=O)CCCCCN=C1NS(=O)(=O)c2ccccc21)Nc1ccc(Cl)c(Cl)c1	UBC13 polyUb 49 | Casp3 counter inactive | UBC13 confirm inactive
CCCCN(C)CCNC(=O)c1ccc(Cn2c(=S)[nH]c3ccc(Br)cc3c2=O)cc1	UBC13 polyUb 48.3 | Casp3 counter 33.5 | UBC13 confirm 48.2
O=C(CSCc1ccc([N+](=O)[O-])cc1)NN=C1CCCCCC1	UBC13 polyUb 91 | Casp3 counter inactive | UBC13 confirm 105
Cc1ccc(-n2nc3cc(C)c(N)cc3n2)cc1	none
CC(=O)Nc1cccc(NC(=O)CSc2ncc(C(=O)Nc3ccc(F)cc3)c(=O)n2C)c1	UBC13 polyUb 51 (no result: SUMO HTRF inh) | Casp3 counter 97 | UBC13 confirm inactive
CCc1nc2c(OCc3ccc(OC)cc3)cccn2c1N(C)C(=O)c1ccncc1	none (no result: GSTO1 inh, PAD4 inh, UBC13 polyUb, SUMO HTRF inh, Apaf-1 inh)
C#CCn1c(CCNC(=O)c2ccco2)nc2ccccc21	none
CC1(C(=O)NS(=O)(=O)Cc2cccc(Cl)c2)CCN1C(=O)C1(c2ccc(Cl)cc2)CCC1 (configuration not stated)	none (no result: GSTO1 inh, PAD4 inh, UBC13 polyUb, SUMO HTRF inh, Apaf-1 inh)
COc1ccc(/C=N/NC(=O)Cc2csc(Nc3cccc(C(F)(F)F)c3)n2)c(OC)c1	UBC13 polyUb 78 | Casp3 counter inactive | UBC13 confirm 69
COC(=O)C1=C(C)N(CC2CC2)C(=NCc2cccc(Cl)c2)N[C@H]1c1ccccc1	UBC13 polyUb 53.7 | Casp3 counter inactive | UBC13 confirm inactive
CC(C)(C)CN1CCNC[C@H]1Cc1cccc2ccccc12	UBC13 polyUb 46.8 (no result: SUMO HTRF inh) | Casp3 counter inactive | UBC13 confirm inactive
COc1ccc([C@@H]2CC(=O)c3c(O)cc(O[C@@H]4OC(CO[C@@H]5OC(C)[C@H](O)[C@H](O)C5O)[C@@H](O)[C@@H](O)C4O)cc3O2)cc1O (some centres not stated)	none (no result: SUMO HTRF inh)
CC(=O)Nc1ccc(SCC(=O)Nc2ccc(Cl)cn2)cc1	none
Cc1noc(C)c1S(=O)(=O)N(C)C[C@H]1OCCCC[C@H](C)Oc2ccc(NC(=O)CCCN(C)C)cc2C(=O)N([C@H](C)CO)C[C@@H]1C	none (no result: GSTO1 inh, PAD4 inh, UBC13 polyUb, SUMO HTRF inh, Apaf-1 inh)
Cc1ccccc1-c1cc(=O)c2c(O)cccc2o1	none
Nc1ccn([C@@H]2O[C@H](CNC(=O)[C@@H](Cc3cccnc3)NC=O)[C@@H](O)[C@H]2O)c(=O)n1	none (no result: GSTO1 inh, PAD4 inh, UBC13 polyUb, SUMO HTRF inh, Apaf-1 inh)
CCc1nc2ccccc2c(C(=O)OCc2nc3ccccc3c(=O)[nH]2)c1C	UBC13 polyUb 62.0 (no result: GSTO1 inh, SUMO HTRF inh) | Casp3 counter inactive | UBC13 confirm 57.8
CCCc1nnc(NC(=O)c2nc(S(=O)(=O)Cc3ccc(C)cc3)ncc2Cl)s1	UBC13 polyUb 59 | Casp3 counter inactive | UBC13 confirm 54
CC(C)C[C@@H](C(=O)O)N(Cc1cccc(CN([C@@H](CC(C)C)C(=O)O)S(C)(=O)=O)c1)S(C)(=O)=O	none
CC1(C)OC(=O)C2=C(C[C@@H](CCOCc3ccccc3)O[C@H]2c2ccc(F)cc2)O1	none (no result: GSTO1 inh, PAD4 inh, UBC13 polyUb, SUMO HTRF inh, Apaf-1 inh)
CN(CC(=O)NC(=O)NC1CCCCC1)Cc1ccccc1	none (no result: GSTO1 inh, SUMO HTRF inh)
COc1cccc(-c2cnc3c(NC(C)=O)cc(-c4cc(OC)c(OC)c(OC)c4)cn23)c1	none (no result: GSTO1 inh, PAD4 inh, UBC13 polyUb, SUMO HTRF inh, Apaf-1 inh)
CCCCN(CC)CCNC(=O)c1cc2c(=O)n(C)c3ccccc3c2n1C	UBC13 polyUb 57 | Casp3 counter inactive | UBC13 confirm 53
Cc1c(N(C)S(=O)(=O)c2ccc(Cl)c(C(=O)NCC(C)(C)N3CCOCC3)c2)c(=O)n(-c2ccccc2)n1C	none (no result: GSTO1 inh, PAD4 inh, UBC13 polyUb, SUMO HTRF inh, Apaf-1 inh)
NS(=O)(=O)c1ccc(CCNC(=O)c2cc(-c3ccco3)nc3ccccc23)cc1	UBC13 polyUb 51 (no result: GSTO1 inh, SUMO HTRF inh) | Casp3 counter inactive | UBC13 confirm inactive
Cc1c(Br)c([N+](=O)[O-])nn1CCCC(=O)Nc1c(C)n(C)n(-c2ccccc2)c1=O	UBC13 polyUb 49.2 | Casp3 counter inactive | UBC13 confirm inactive
COc1ccc2cc1Oc1ccc(cc1)C[C@H]1c3c(cc(OC)c4c3Oc3c(ccc5c3[C@H](C2)N(C)CC5)O4)CCN1C	UBC13 polyUb 80, Apaf-1 inh 59 (no result: GSTO1 inh, SUMO HTRF inh) | Casp3 counter inactive | UBC13 confirm 78
CNC(=O)c1ccccc1NC(=O)c1cccc(S(=O)(=O)N2CCC(C)CC2)c1	UBC13 polyUb 50 | Casp3 counter inactive | UBC13 confirm 58
CCc1nc2ccc(C(=O)NCCCn3ccnc3)cn2c1N(C)C(=O)C1CCCCC1	none (no result: GSTO1 inh, PAD4 inh, UBC13 polyUb, SUMO HTRF inh, Apaf-1 inh)
COc1ccc(OCCCC(=O)Nc2ccc(S(=O)(=O)N3CCOCC3)cc2)cc1	UBC13 polyUb 58 (no result: GSTO1 inh, SUMO HTRF inh) | Casp3 counter inactive | UBC13 confirm 55
Cc1ccc(C)c(OCCC(=O)N2CCN(S(=O)(=O)c3cc(F)ccc3F)CC2)c1	none (no result: GSTO1 inh, SUMO HTRF inh)
CC(C)n1ncc2c(C(=O)N3CCN(S(=O)(=O)c4cccc(F)c4)CC3)cc(C3CC3)nc21	none (no result: GSTO1 inh, PAD4 inh, UBC13 polyUb, SUMO HTRF inh, Apaf-1 inh)
O=C(CSc1nnc2ccccn12)NNC(=O)c1ccc(Cl)cc1	none
CCO[C@H]1OC(C(=O)NCc2ccccc2)=C[C@@H](c2ccccc2)[C@@H]1CCCO	UBC13 polyUb 50.3 | Casp3 counter inactive | UBC13 confirm inactive
CC1CC(C)CN(CCCNC(=O)c2cc3c(s2)-c2ccccc2OC3)C1 (configuration not stated)	UBC13 polyUb 45.0 (no result: SUMO HTRF inh) | Casp3 counter inactive | UBC13 confirm 54.7
Cc1cc(C)c(-n2c(SCC(=O)N3CCOCC3)n[nH]c2=O)c(C)c1	none
CN(C)CCCN(C(=O)c1ccc2c(c1)CCCC2)c1nc2ccc(Cl)cc2s1	UBC13 polyUb 65.2 | Casp3 counter inactive | UBC13 confirm 93.2
C[C@]12CCC3C(CC[C@H]4CCCC[C@]34C)C1CC[C@@]2(O)CNCCO (some centres not stated)	UBC13 polyUb 63.5 (no result: GSTO1 inh, PAD4 inh) | Casp3 counter inactive | UBC13 confirm inactive
O=C(O)[C@H]1CCCC[C@H]1C(=O)NCCc1ccccc1	UBC13 polyUb 67 | Casp3 counter inactive | UBC13 confirm inactive
Cc1cc(N2CCN(C)CC2)nc2ccc(NC(=S)N3CCN(c4ccc(F)cc4)CC3)cc12	UBC13 polyUb 47 | Casp3 counter inactive | UBC13 confirm inactive
Fc1ccccc1-c1nc(-c2ccc(Br)o2)no1	none
COc1ccc(C(C)(C)C)cc1NC(=O)c1ccccc1-n1cnnn1	none (no result: GSTO1 inh, SUMO HTRF inh)
CC(C)Cn1c(=O)c(C(=O)Nc2ccccc2S(N)(=O)=O)c(O)c2ccccc21	UBC13 polyUb 69 | Casp3 counter inactive | UBC13 confirm inactive
CC1CCN(CCCNC(=O)c2ccc3c(=O)n(Cc4ccc(Cl)cc4)c(=S)[nH]c3c2)CC1	UBC13 polyUb 52.9 | Casp3 counter inactive | UBC13 confirm 73.1

Compound activity as filed in PubChem BioAssay.
